Columns and labels:
[1] = target: T1, Hypoxanthine-guanine phosphoribosyltransferase (Homo sapiens, UniProt P00492); assay: Inhibition of human HGPRT by spectrophotometric assay
T1 sequence (P00492 whole entry): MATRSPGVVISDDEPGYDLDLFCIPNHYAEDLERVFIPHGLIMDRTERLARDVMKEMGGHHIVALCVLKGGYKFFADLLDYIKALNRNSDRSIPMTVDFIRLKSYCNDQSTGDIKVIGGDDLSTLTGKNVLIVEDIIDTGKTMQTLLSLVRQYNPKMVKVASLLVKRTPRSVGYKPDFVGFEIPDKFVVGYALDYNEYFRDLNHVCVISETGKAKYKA
Procedure, shortened: (§1)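 Spectrophotometric assay at 25°C in 0.1 M Tris-HCl, 10 mM MgCl2, pH 7.4. PRib-PP was the variable substrate and guanine the fixed substrate at a saturating 60 μM. Values are apparent Ki, since only one concentration of the second substrate was used, calculated from Km(app) = Km(1+[I]/Ki(app)).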

[2] = Inhibition of Plasmodium falciparum HGXPRT by spectrophotometric assay; procedure, shortened: as §1
Plasmodium falciparum [3] = assay: Antimalarial activity against chloroquine-sensitive Plasmodium falciparum D6 infected in erythrocytes assessed as inhibition of [3H]-hypoxanthine incorporation after 6 days; format: functional, organism-based
Plasmodium falciparum [4] = assay: Antimalarial activity against chloroquine-resistant Plasmodium falciparum W2 infected in erythrocytes assessed as inhibition of [3H]-hypoxanthine incorporation after 6 days; format: functional, organism-based
[5] = Cytotoxicity against human A549 cells after 4 days; format: cell-based
Procedure, shortened: (§2)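 Cells seeded in 96-well plates at 7,500 (A549) or 15,000 (C32, C32-TG) per well; compounds added at serial dilutions 24 h later. Incubated four days at 37°C, then trypsinized and counted with a Coulter Counter. CC50 is the concentration giving 50% proliferation versus untreated cells, obtained by extrapolation; mean ± SEM of two or three independent tests.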

[6] = Cytotoxicity against human C32 cells after 4 days; format: cell-based; procedure, shortened: as §2
[7] = Cytotoxicity against human HGPRT-deficient thioguanine-resistant C32TG cells after 4 days; format: cell-based; procedure, shortened: as §2

| Ki [1] [µM] | Compound | Ki [2] [µM] | IC50 (Plasmodium falciparum [3]) [µM] | IC50 (Plasmodium falciparum [4]) [µM] | CC50 at 96 h [5] [µM] | CC50 at 96 h [6] [µM] | CC50 at 96 h [7] [µM] |
| --- | --- | --- | --- | --- | --- | --- | --- |
| 10 | O=c1[nH]cnc2c1ncn2CCN(CCP(=O)(O)O)CP(=O)(O)O | 6 |  |  |  |  |  |
|  | CCOC(=O)[C@H](Cc1ccccc1)NP(=O)(CCN(CCn1cnc2c(=O)[nH]c(N)nc21)CCP(=O)(N[C@@H](Cc1ccccc1)C(=O)OCC)N[C@@H](Cc1ccccc1)C(=O)OCC)N[C@@H](Cc1ccccc1)C(=O)OCC |  | 6.3 | 7.4 | 144 | 51 | 53 |
|  | CCOC(=O)[C@H](Cc1ccccc1)NP(=O)(CCN(CCC(=O)OC)CCn1cnc2c(=O)[nH]c(N)nc21)N[C@@H](Cc1ccccc1)C(=O)OCC |  | 11.8 | 5.6 | > 300 | > 300 | > 300 |
| 2 | Nc1nc2c(ncn2CCN(CCP(=O)(O)O)CP(=O)(O)O)c(=O)[nH]1 | 1 |  |  |  |  |  |
|  | CC(C)OC(=O)[C@H](Cc1ccccc1)NP(=O)(CCN(CCOCc1ccccc1)CCn1cnc2c(=O)[nH]c(N)nc21)N[C@@H](Cc1ccccc1)C(=O)OC(C)C |  | 1.6 | 2.9 | 20 | 17 | 23 |
|  | CCOC(=O)[C@H](Cc1ccccc1)NP(=O)(CCN(CCCC#N)CCn1cnc2c(=O)[nH]cnc21)N[C@@H](Cc1ccccc1)C(=O)OCC |  | 4.2 | 5.5 | 30 | 102 | 89 |
|  | CCOC(=O)[C@H](Cc1ccccc1)NP(=O)(CCN(CCn1cnc2c(=O)[nH]c(N)nc21)CP(=O)(N[C@@H](Cc1ccccc1)C(=O)OCC)N[C@@H](Cc1ccccc1)C(=O)OCC)N[C@@H](Cc1ccccc1)C(=O)OCC |  | 10.4 | 4.6 | > 300 | 65 | 56 |
| 13 | O=c1[nH]cnc2c1ncn2CCN(CCOCc1ccccc1)CCP(=O)(O)O | 4.3 |  |  |  |  |  |
|  | CCOC(=O)[C@H](Cc1ccccc1)NP(=O)(CCN(CCC(=O)OC)CCn1cnc2c(=O)[nH]cnc21)N[C@@H](Cc1ccccc1)C(=O)OCC |  | 3.5 | 2.9 | 70 | > 300 | 212 |
|  | CC(C)OC(=O)[C@H](Cc1ccccc1)NP(=O)(CCN(CCOCc1ccccc1)CCn1cnc2c(=O)[nH]cnc21)N[C@@H](Cc1ccccc1)C(=O)OC(C)C |  | 1.5 | 2.8 | 23 | 13 | 18 |
|  | CCOC(=O)[C@H](Cc1ccccc1)NP(=O)(CCN(CCn1cnc2c(=O)[nH]cnc21)CCP(=O)(N[C@@H](Cc1ccccc1)C(=O)OCC)N[C@@H](Cc1ccccc1)C(=O)OCC)N[C@@H](Cc1ccccc1)C(=O)OCC |  | 3.1 | 2.7 | 79 | 48 | 48 |
|  | CCOC(=O)[C@H](Cc1ccccc1)NP(=O)(CCN(CCn1cnc2c(=O)[nH]cnc21)CP(=O)(N[C@@H](Cc1ccccc1)C(=O)OCC)N[C@@H](Cc1ccccc1)C(=O)OCC)N[C@@H](Cc1ccccc1)C(=O)OCC |  | 4.7 | 1.6 | 41 | 23 | 25 |
|  | CCOC(=O)[C@H](Cc1ccccc1)NP(=O)(CCN(CCCC(=O)OC)CCn1cnc2c(=O)[nH]c(N)nc21)N[C@@H](Cc1ccccc1)C(=O)OCC |  | 8.6 | 5.7 | ≥ 232 | 234 | ≥ 246 |
| 3.8 | O=c1[nH]cnc2c1ncn2CCN(CCP(=O)(O)O)CC(O)CO (configuration not stated) | 5 |  |  |  |  |  |
| 1.9 | Nc1nc2c(ncn2CCN(CCOCc2ccccc2)CCP(=O)(O)O)c(=O)[nH]1 | 2.4 |  |  |  |  |  |

| Compound | Ki [1] [µM] | Ki [2] [µM] | IC50 (Plasmodium falciparum [3]) [µM] | IC50 (Plasmodium falciparum [4]) [µM] | CC50 at 96 h [5] [µM] | CC50 at 96 h [6] [µM] | CC50 at 96 h [7] [µM] |
| --- | --- | --- | --- | --- | --- | --- | --- |
| Nc1nc2c(ncn2CCN(CCP(=O)(O)O)CC(O)CO)c(=O)[nH]1 (configuration not stated) | 0.6 | 0.6 |  |  |  |  |  |

Reference: ChEMBL document CHEMBL3603793, “Antimalarial activity of prodrugs of N-branched acyclic nucleoside phosphonate inhibitors of 6-oxopurine phosphoribosyltransferases” (Bioorg Med Chem, 2015)
